Screens from PubChem BioAssay.
This is a sample that favours compounds with a hit; in the whole collection about 2% have one here.
IMP-1 inh – IMP-1 metallo-beta-lactamase inhibitors, primary screen, biochemical, epi-absorbance readout, Pseudomonas aeruginosa enzyme; purified IMP-1, nitrocefin hydrolysis, epi-absorbance fluorescence; inhibition, % at 5.6 µM; 290,000 tested, 0.45% active; AID 1556, 2009;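 active means inhibition above the mean plus 3 SD of all compounds in the same screening run, cut at about 4.5% in these data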
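System: Purified recombinant IMP-1 metallo-beta-lactamase enzyme | Measured by: Fluorescence quenching readout, ex 480/em 530 nm | Replication: Singlicate | Incubation: 15 min preincubation plus 25 min reaction at 25 °C | Evaluation: Percent inhibition from optical density relative to buffer-blank wells | Benchmarks: DMSO with and without IMP-1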
PvdQ acylase – P. aeruginosa PvdQ acylase inhibitors, primary screen, biochemical, fluorescence, plate reader and imaging, single point; inhibition, % at 10 µM; AID 488965, 2010; PvdQ acylase [Pseudomonas aeruginosa LESB58]; purified PvdQ acylase; 340,000 tested, 0.063% active; in the data active means inhibition above about 30%, passing the limit was not always enough
PLCg1 inh – PLC-gamma1 enzyme inhibitors, primary screen, biochemical, fluorescence, purified enzyme; fluorogenic substrate; 370,000 tested, 0.84% active; AID 720700, 2013; 1-phosphatidylinositol 4,5-bisphosphate phosphodiesterase gamma-1 (Homo sapiens), P19174; inhibition, % at 12.2 µM
PLCb3 inh – human PLC-beta3 inhibitors, primary screen, biochemical, fluorescence; 370,000 tested, 0.18% active; Purified PLC-beta3, fluorogenic substrate; inhibition, % at 12.2 µM; in the data active means inhibition above about 11%
Target sequence (Q01970 whole entry, looked up): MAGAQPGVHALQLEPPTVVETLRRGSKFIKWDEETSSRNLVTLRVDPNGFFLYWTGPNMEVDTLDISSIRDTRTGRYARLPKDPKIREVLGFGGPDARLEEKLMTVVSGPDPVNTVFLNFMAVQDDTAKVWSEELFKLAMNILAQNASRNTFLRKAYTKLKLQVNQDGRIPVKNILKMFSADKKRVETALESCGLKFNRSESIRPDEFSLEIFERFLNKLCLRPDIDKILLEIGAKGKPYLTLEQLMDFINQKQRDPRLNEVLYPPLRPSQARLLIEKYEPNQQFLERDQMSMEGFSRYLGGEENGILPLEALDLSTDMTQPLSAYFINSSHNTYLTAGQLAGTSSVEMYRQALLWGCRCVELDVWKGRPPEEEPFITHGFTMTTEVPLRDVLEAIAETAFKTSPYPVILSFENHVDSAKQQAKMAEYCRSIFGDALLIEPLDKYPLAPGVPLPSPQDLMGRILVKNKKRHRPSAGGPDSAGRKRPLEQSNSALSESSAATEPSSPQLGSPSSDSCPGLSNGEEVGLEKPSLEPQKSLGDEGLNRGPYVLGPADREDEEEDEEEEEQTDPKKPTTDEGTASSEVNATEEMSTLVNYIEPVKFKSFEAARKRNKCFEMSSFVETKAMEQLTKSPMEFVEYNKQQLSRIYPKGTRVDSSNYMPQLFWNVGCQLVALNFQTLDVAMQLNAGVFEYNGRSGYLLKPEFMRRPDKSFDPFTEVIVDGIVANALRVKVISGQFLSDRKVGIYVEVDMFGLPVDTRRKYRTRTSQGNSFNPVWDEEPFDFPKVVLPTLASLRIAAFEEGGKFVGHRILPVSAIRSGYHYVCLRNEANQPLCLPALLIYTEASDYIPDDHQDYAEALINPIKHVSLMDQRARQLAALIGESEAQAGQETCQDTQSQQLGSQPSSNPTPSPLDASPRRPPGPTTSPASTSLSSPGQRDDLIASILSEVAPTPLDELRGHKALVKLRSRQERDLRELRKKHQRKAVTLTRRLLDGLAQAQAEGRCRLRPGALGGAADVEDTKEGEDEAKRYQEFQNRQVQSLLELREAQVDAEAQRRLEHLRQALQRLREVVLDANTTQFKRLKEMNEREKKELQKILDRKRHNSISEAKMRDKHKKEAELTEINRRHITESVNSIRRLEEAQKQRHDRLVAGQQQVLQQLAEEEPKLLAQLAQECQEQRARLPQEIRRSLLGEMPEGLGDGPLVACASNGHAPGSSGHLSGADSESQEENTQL
VIM-2 inh – VIM-2 metallo-beta-lactamase inhibitors, primary screen, biochemical, epi-absorbance readout, Pseudomonas aeruginosa enzyme | purified VIM-2, nitrocefin hydrolysis, epi-absorbance fluorescence | AID 1527, 2009 | 290,000 tested, 0.89% active | inhibition, % at 5.6 µM;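 active means inhibition above the mean of all tested compounds plus 3 SD, cutoff set per screening run, cut at about 7.5% in these data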;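 further: red hydrolysis product quenches plate fluorescence so inhibitors raise well fluorescence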
PLCg1 ctr – PLC-gamma1 enzyme inhibitors, counter-screen for PLC-beta3 inhibitor project, biochemical, fluorescence. shares compounds with PLCg1 inh. purified PLC-gamma1, fluorogenic substrate. inhibition, % at 12.3 µM. 3,300 tested, 3.1% active
PLCbeta3 conf – PLC-beta3 inhibitor confirmation, biochemical, fluorescence, purified enzyme | AID 743261, 2014 | fluorogenic substrate fluorescence | shares compounds with PLCg1 inh | 3,300 tested, 1% active | inhibition, % at 12.3 µM; in the data active means inhibition above about 11%
Each line names hits and unclear results; the compound was inactive in the other large screens (follow-up assays come after a bar, where shown). Unless noted, no stated cut-off is given here; in the data, active means inhibition above about 9.5%; inactive means the rest.

CCCCCCCOC(=O)C[N+](C)(C)CCOC1CC2CCC1(C)C2(C)C (stereo unspecified)	PLCg1 inh 9.9 | PLCg1 ctr inactive | PLCbeta3 conf inactive
C/C(CC(=O)Nc1ccc(N(C)C)cc1)=N\NC(=O)c1ccc([N+](=O)[O-])cc1	none
COc1ccccc1-c1cccc2c3c([nH]c12)[C@@H]1C[C@H]2[C@@H](CN1CC3)[C@H](C)ON2C	none (no result: IMP-1 inh, PvdQ acylase, VIM-2 inh)
FC(F)(F)c1ccccc1Cc1c(-c2ccco2)nc2c3ccccc3ccn12	none (no result: IMP-1 inh, PvdQ acylase, VIM-2 inh)
Cc1cccc(OCC(=O)OCC(=O)N(CC(C)C)c2c(N)n(Cc3ccccc3)c(=O)[nH]c2=O)c1C	PLCg1 inh 14 (no result: IMP-1 inh, VIM-2 inh) | PLCg1 ctr inactive | PLCbeta3 conf inactive
O=C(O)CCN1C(=O)/C(=C/c2ccc(F)cc2F)SC1=S	none (no result: IMP-1 inh, PvdQ acylase, VIM-2 inh)
O=S(=O)(CC1NCc2cc(F)ccc21)NCc1ccccc1 (stereo unspecified)	none (no result: IMP-1 inh, PvdQ acylase, VIM-2 inh)
O=C(COc1ccc(S(=O)(=O)N2CCCC2)cc1Cl)NC1CCCC1	PLCg1 inh 13 | PLCg1 ctr inactive | PLCbeta3 conf inactive
CCC(=O)Nc1ccc(NC(=O)C23CC4CC(CC(C4)C2)C3)cn1	none
COC(=O)N1C[C@H](OCc2ccccc2)[C@H]2C[C@@H]1c1ccccc1O2	none (no result: IMP-1 inh, PvdQ acylase, VIM-2 inh)
CN(C)S(=O)(=O)N1CCC(Oc2cccc(C(=O)NCCC3=CCCCC3)c2)CC1	PLCg1 inh 10.8 | PLCg1 ctr inactive | PLCbeta3 conf inactive
C=COc1ccc(N2C(=O)c3ccccc3OC2C)cc1 (stereo unspecified)	PLCg1 inh 14 | PLCg1 ctr inactive | PLCbeta3 conf inactive
CCn1c(CNc2ccc(C)cc2)nnc1SCC(N)=O	PLCg1 inh 9.7 | PLCg1 ctr inactive | PLCbeta3 conf inactive
CCOC(=O)c1sc(N)c(C#N)c1CSc1nc2ccc(OCC)cc2[nH]1	PLCg1 inh 13 | PLCg1 ctr inactive | PLCbeta3 conf inactive
O=C(c1ccco1)N1CCN(C(=O)C2CC(c3ccccc3F)=NO2)CC1 (stereo unspecified)	PLCg1 inh 14 | PLCg1 ctr inactive | PLCbeta3 conf inactive
Cc1ccc(C(=O)Nc2ccccc2C(=O)N2CCCCCC2)cc1	PLCg1 inh 10 | PLCg1 ctr inactive | PLCbeta3 conf inactive
CC(=O)c1cc(-c2ccc(F)cc2)n(CCC(=O)NC(C)(C)C)c1C	PLCg1 inh 21 | PLCg1 ctr inactive | PLCbeta3 conf inactive
CCOC(=O)c1oc2cc(O)cc(C)c2c(=O)c1-c1cscn1	PLCb3 inh 12 | PLCg1 ctr inactive | PLCbeta3 conf inactive
O=C(C1CCCN(S(=O)(=O)c2cccc3nonc23)C1)N1CCN(c2ccccc2Cl)CC1 (stereo unspecified)	PLCg1 inh 14 | PLCg1 ctr inactive | PLCbeta3 conf inactive
Cc1cc(OCc2nc(N)nc(N)c2-c2ccc(Cl)c(Cl)c2)ccc1[N+](=O)[O-]	PLCg1 inh 13 (no result: IMP-1 inh, VIM-2 inh) | PLCg1 ctr inactive | PLCbeta3 conf inactive
COc1ccc([N+](=O)[O-])cc1NC(=O)c1cn(-c2ccc(C)c(C)c2)c(=O)c2ccccc12	PLCg1 inh 11 | PLCg1 ctr inactive | PLCbeta3 conf inactive
COc1ccc(C(=O)Nc2nnc(SCC(=O)NCc3ccco3)s2)cc1OC	none
O=C(CSc1nc2ccccc2[nH]1)Nc1ccccc1N1CCOCC1	PLCg1 inh 10 | PLCg1 ctr inactive | PLCbeta3 conf inactive
COc1c(C(C)(C)C)cc(S(=O)(=O)N2c3ccccc3C[C@H]2C)cc1C(C)(C)C	none (no result: IMP-1 inh, PvdQ acylase, VIM-2 inh)
Cc1c(OCC(=O)NC(Cc2ccc(Cl)cc2)C(=O)O)ccc2c3c(c(=O)oc12)CCC3 (stereo unspecified)	none
O=C(NCCN1CCOCC1)C1CCN(Cc2ccccc2O)CC1	none
COc1ccc(/C=N/NC(=O)c2cnccn2)c(OC)c1OC	none
Cc1nc2ccccn2c1C(=O)NCc1ccc2c(c1)OCO2	PLCg1 inh 10 | PLCg1 ctr inactive | PLCbeta3 conf inactive
CCCS(=O)(=O)N1CCCC(c2nc(-c3cccc(OC)c3)no2)C1 (stereo unspecified)	none
Cc1nn2c(-c3ccc(F)cc3)ccnc2c1Br	none
COC(=O)[C@]12C[C@H](CC(=O)N3CCC(c4ccccc4)CC3)C(=O)N(Cc3ccc(Cl)cc3Cl)C1=C[C@H](C(C)(C)C)O[C@@H]2C	none (no result: IMP-1 inh, PvdQ acylase, VIM-2 inh)
O=C(CN1C(=O)CSc2ccc(C(F)(F)F)cc21)Nc1ccccc1	PLCg1 inh 14 | PLCg1 ctr inactive | PLCbeta3 conf inactive
CCN(C)c1nc(C)nc2c1nnn2Cc1ccccc1	none (no result: IMP-1 inh, PvdQ acylase, VIM-2 inh)
O=C(N/N=C/c1c(F)c(F)c(F)c(F)c1F)c1cc(-c2ccccc2)nc2ccccc12	PLCg1 inh 14 | PLCg1 ctr inactive | PLCbeta3 conf inactive
O=C(NNC(=O)C12CC3CC(CC(C3)C1)C2)c1cnccn1	PLCg1 inh 11 | PLCg1 ctr inactive | PLCbeta3 conf inactive
Clc1ccccc1-c1nnc2sc(C3COc4ccccc4O3)nn12 (stereo unspecified)	PLCg1 inh 11 | PLCg1 ctr inactive | PLCbeta3 conf inactive
COc1cc2[nH]c3c(Cl)ncnc3c2cc1OC	none
CC(CCN1CCC(C(O)(c2ccccc2)c2ccccc2)CC1)Oc1cccc(C(F)(F)F)c1 (stereo unspecified)	none (no result: IMP-1 inh, PvdQ acylase, VIM-2 inh)
Cc1ccc(COc2coc(CO)cc2=O)cc1	PLCb3 inh 12 | PLCg1 ctr inactive | PLCbeta3 conf inactive
COc1ccccc1N1CCN(C(=O)c2ccc3c(c2)nc(C)n3-c2cc(OC)c(OC)c(OC)c2)CC1	none (no result: IMP-1 inh, PvdQ acylase, VIM-2 inh)
Cc1nn(CCC(=O)NNC(=O)Nc2ccccc2F)c(C)c1[N+](=O)[O-]	none (no result: IMP-1 inh, PvdQ acylase, VIM-2 inh)
Cc1ccc(SCCC(=O)NCC2CCCO2)cc1 (stereo unspecified)	none
Nn1cnnc1N/N=C/c1ccc(F)cc1	PLCg1 inh 16 | PLCg1 ctr inactive | PLCbeta3 conf inactive
